Data taken from ChEMBL document CHEMBL1149292, “A rational utilization of high-throughput screening affords selective, orally bioavailable 1-benzyl-3-carboxyazetidine sphingosine-1-phosphate-1 receptor agonists” (J Med Chem, 2004).
Calls of active or inactive are those of the source. The calls are words filed in the database; no cut-off is given here.

Columns and labels:
[1] = target: Sphingosine 1-phosphate receptor 1 (Homo sapiens, UniProt P21453); assay: Displacement of [33P]sphingosine 1 phosphate from human S1P1 receptor expressed in CHO cells; format: cell-based
Sphingosine 1-phosphate receptor 1, sequence (P21453 whole entry): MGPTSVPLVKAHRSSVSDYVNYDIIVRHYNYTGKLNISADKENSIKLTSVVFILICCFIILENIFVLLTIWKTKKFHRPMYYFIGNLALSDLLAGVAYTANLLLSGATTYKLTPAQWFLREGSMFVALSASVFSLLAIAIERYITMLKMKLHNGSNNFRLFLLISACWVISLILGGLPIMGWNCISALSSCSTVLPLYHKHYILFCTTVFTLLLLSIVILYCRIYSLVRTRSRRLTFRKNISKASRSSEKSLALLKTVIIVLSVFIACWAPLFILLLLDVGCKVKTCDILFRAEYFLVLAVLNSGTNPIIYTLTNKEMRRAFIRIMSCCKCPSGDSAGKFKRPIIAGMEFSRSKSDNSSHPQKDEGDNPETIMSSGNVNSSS

[2] = target: T1, Sphingosine 1-phosphate receptor 4 (Homo sapiens, UniProt O95977); assay: Displacement of [33P]sphingosine 1 phosphate from human S1P4 receptor expressed in CHO cells; format: cell-based
T1 sequence (O95977 whole entry): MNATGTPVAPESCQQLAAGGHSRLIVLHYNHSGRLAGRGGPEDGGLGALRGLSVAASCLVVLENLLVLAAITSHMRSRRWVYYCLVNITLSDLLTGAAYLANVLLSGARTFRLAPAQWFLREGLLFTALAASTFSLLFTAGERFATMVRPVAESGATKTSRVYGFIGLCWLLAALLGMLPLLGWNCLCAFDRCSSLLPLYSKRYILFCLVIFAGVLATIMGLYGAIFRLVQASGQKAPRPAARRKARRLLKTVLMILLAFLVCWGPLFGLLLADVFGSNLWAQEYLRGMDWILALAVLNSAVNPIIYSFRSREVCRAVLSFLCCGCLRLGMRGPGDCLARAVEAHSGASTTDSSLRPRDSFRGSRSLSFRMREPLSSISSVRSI
How it was run: (§1)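 Competition binding with [33P]-labeled S1P on membranes of CHO cells stably expressing each human S1P receptor. Values are the mean of n = 3 determinations.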

[3] = target: Sphingosine 1-phosphate receptor 5 (Homo sapiens, UniProt Q9H228); assay: Displacement of [33P]sphingosine 1 phosphate from human S1P5 receptor expressed in CHO cells; format: cell-based; how it was run: as §1
Sphingosine 1-phosphate receptor 5, sequence (Q9H228 whole entry): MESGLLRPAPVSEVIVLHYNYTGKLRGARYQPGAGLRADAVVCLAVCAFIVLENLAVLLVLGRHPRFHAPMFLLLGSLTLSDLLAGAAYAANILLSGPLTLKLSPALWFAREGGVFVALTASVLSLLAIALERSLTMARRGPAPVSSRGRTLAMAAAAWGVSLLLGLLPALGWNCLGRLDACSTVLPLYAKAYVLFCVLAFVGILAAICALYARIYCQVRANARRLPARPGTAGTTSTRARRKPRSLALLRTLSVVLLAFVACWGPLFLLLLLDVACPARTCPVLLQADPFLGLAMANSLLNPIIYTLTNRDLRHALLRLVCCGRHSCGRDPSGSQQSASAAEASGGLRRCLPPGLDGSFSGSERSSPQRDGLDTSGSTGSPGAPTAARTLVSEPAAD

Rattus norvegicus [4] = assay: Decrease in peripheral blood lymphocyte counts in Lewis rat at 3 mg/kg, po after 24 hrs; format: functional
How it was run: (§2)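 Rat oral dose-titration at 1–30 mpk po. Peripheral blood lymphocyte counts and plasma compound concentrations determined 24 h postdose.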

Rattus norvegicus [5] = assay: Decrease in peripheral blood lymphocyte counts in Lewis rat at 10 mg/kg, po after 24 hrs; format: functional; how it was run: as §2
Rattus norvegicus [6] = assay: Decrease in peripheral blood lymphocytes in Lewis rat at 1 mg/kg, po after 24 hrs relative to control; format: functional; set-up: scale not given: the % may be the effect or the level left; how it was run: as §2
Rattus norvegicus [7] = assay: Decrease in peripheral blood lymphocyts in Lewis rat at 10 mg/kg, po after 24 hrs relative to control; format: functional; set-up: scale not given: the % may be the effect or the level left; how it was run: as §2
[8] = Half life in rat at 2 mg/kg, po and 1 mg/kg, iv; format: ADME, organism-based; details: in vivo
How it was run: (§3)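 Rat PK at 2.0 mpk po and 1.0 mpk iv. Plasma compound levels measured.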

[9] = Plasma concentration in femoral artery cannulated Lewis rat at 3 mg/kg, po after 48 hrs; format: ADME, organism-based; set-up: dose 3 mg/kg, route oral
How it was run: (§4)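 Femoral artery cannulated Lewis rats (n = 3) got a single 3 mpk oral dose. Compound plasma concentration (nM) was measured serially over time up to 72 h postdose. Peripheral blood lymphocyte counts were taken in parallel at the same time points. The same animals were later given a second 3 mpk oral dose.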

[10] = Plasma concentration in femoral artery cannulated Lewis rat at 3 mg/kg, po after 56 hrs; format: ADME, organism-based; set-up: dose 3 mg/kg, route oral; how it was run: as §4
Rattus norvegicus [11] = assay: Decrease in peripheral blood lymphocyte counts in femoral artery cannulated Lewis rat at 3 mg/kg, po after 1 hr; format: functional
How it was run: (§5)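 Femoral artery cannulated Lewis rats (n = 3) given a single 3 mpk oral dose. PBL counts and plasma compound concentration sampled over time up to 72 h postdose. A repeat 3 mpk po challenge was given to the same animals.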

Rattus norvegicus [12] = assay: Decrease in peripheral blood lymphocyte counts in femoral artery cannulated Lewis rat at 3 mg/kg, po after 8 hrs; format: functional; how it was run: as §5
Rattus norvegicus [13] = assay: Decrease in peripheral blood lymphocyte counts in femoral artery cannulated Lewis rat at 3 mg/kg, po after 12 hrs; format: functional; how it was run: as §5
Rattus norvegicus [14] = assay: Decrease in peripheral blood lymphocyte counts in femoral artery cannulated Lewis rat at 3 mg/kg, po after 16 hrs; format: functional; how it was run: as §5
Rattus norvegicus [15] = assay: Decrease in peripheral blood lymphocyte counts in femoral artery cannulated Lewis rat at 3 mg/kg, po after 24 hrs; format: functional; how it was run: as §5
Rattus norvegicus [16] = assay: Decrease in peripheral blood lymphocyte counts in femoral artery cannulated Lewis rat at 3 mg/kg, po after 32 hrs; format: functional; how it was run: as §5
Rattus norvegicus [17] = assay: Decrease in peripheral blood lymphocyte counts in femoral artery cannulated Lewis rat at 3 mg/kg, po after 48 hrs; format: functional; how it was run: as §5
Rattus norvegicus [18] = assay: Decrease in peripheral blood lymphocyte counts in femoral artery cannulated Lewis rat at 3 mg/kg, po after 56 hrs; format: functional; how it was run: as §5
Rattus norvegicus [19] = assay: Decrease in peripheral blood lymphocytes in Lewis rat at 30 mg/kg, po after 24 hrs relative to control; format: functional; set-up: scale not given: the % may be the effect or the level left; how it was run: as §2
[20] = Plasma clearance in rat at 2 mg/kg, po and 1 mg/kg, iv; format: ADME, organism-based; how it was run: as §3
[21] = Cmax in rat at 2 mg/kg, po and 1 mg/kg, iv; format: ADME, organism-based; details: in vivo; how it was run: as §3
[22] = Volume of distribution at steady state in Beagle dog at 1 mg/kg, po and 0.5 mg/kg, iv; format: ADME, organism-based, Canis lupus familiaris; details: in vivo, read-out: Vdss
Canis familiaris [23] = assay: Cmax in Beagle dog at 1 mg/kg, po and 0.5 mg/kg, iv; format: ADME, organism-based, Canis lupus familiaris; details: in vivo
How it was run: (§6)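 Single-dose PK at 1.0 mpk po and 0.5 mpk iv. Plasma compound levels measured.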

[24] = Cmax in rhesus monkey at 1 mg/kg, po and 0.5 mg/kg, iv; format: ADME, organism-based, Macaca mulatta; details: in vivo; how it was run: as §6
[25] = Bioavailability in rhesus monkey at 1 mg/kg, po and 0.5 mg/kg, iv; format: ADME, organism-based, Macaca mulatta; details: in vivo; how it was run: as §6
Canis familiaris [26] = assay: Maximal decrease in peripheral blood lymphocyte in Beagle dog at 1 mg/kg, po after 24 hrs; format: functional, organism-based; set-up: dose 1 mg/kg; details: Canis lupus familiaris
How it was run: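 Complete blood counts run alongside plasma concentrations after a single 1.0 mpk oral dose in beagle dog or rhesus monkey. Lymphocyte counts followed over time, with PBL lowering assessed at 24 h postdose.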

[27] = Plasma concentration in Lewis rat at 1 mg/kg, po after 24 hrs; format: ADME, organism-based; set-up: dose 1 mg/kg, route oral; how it was run: as §2
[28] = Plasma concentration in Lewis rat at 10 mg/kg, po after 24 hrs; format: ADME, organism-based; set-up: dose 10 mg/kg, route oral; how it was run: as §2
[29] = Plasma concentration in Lewis rat at 30 mg/kg, po after 24 hrs; format: ADME, organism-based; set-up: dose 30 mg/kg, route oral; how it was run: as §2
Rattus norvegicus [30] = assay: Decrease in peripheral blood lymphocyte counts in femoral artery cannulated Lewis rat at 3 mg/kg, po after 72 hrs; format: functional; how it was run: as §5
[31] = Plasma concentration in femoral artery cannulated Lewis rat at 3 mg/kg, po after 72 hrs; format: ADME, organism-based; set-up: dose 3 mg/kg, route oral; how it was run: as §4
[32] = Plasma concentration in femoral artery cannulated Lewis rat at 3 mg/kg, po after 0.5 hrs; format: ADME, organism-based; set-up: dose 3 mg/kg, route oral; how it was run: as §5
[33] = Plasma concentration in femoral artery cannulated Lewis rat at 3 mg/kg, po after 2 hrs; format: ADME, organism-based; set-up: dose 3 mg/kg, route oral; how it was run: as §4
[34] = Plasma concentration in femoral artery cannulated Lewis rat at 3 mg/kg, po after 4 hrs; format: ADME, organism-based; set-up: dose 3 mg/kg, route oral; how it was run: as §4
[35] = Plasma concentration in femoral artery cannulated Lewis rat at 3 mg/kg, po after 6 hrs; format: ADME, organism-based; set-up: dose 3 mg/kg, route oral; how it was run: as §4
[36] = Plasma concentration in femoral artery cannulated Lewis rat at 3 mg/kg, po after 8 hrs; format: ADME, organism-based; set-up: dose 3 mg/kg, route oral; how it was run: as §4
[37] = Plasma concentration in femoral artery cannulated Lewis rat at 3 mg/kg, po after 12 hrs; format: ADME, organism-based; set-up: dose 3 mg/kg, route oral; how it was run: as §4
[38] = Plasma concentration in femoral artery cannulated Lewis rat at 3 mg/kg, po after 16 hrs; format: ADME, organism-based; set-up: dose 3 mg/kg, route oral; how it was run: as §4
[39] = Plasma concentration in femoral artery cannulated Lewis rat at 3 mg/kg, po after 20 hrs; format: ADME, organism-based; set-up: dose 3 mg/kg, route oral; how it was run: as §4
[40] = Plasma concentration in femoral artery cannulated Lewis rat at 3 mg/kg, po after 24 hrs; format: ADME, organism-based; set-up: dose 3 mg/kg, route oral; how it was run: as §4
[41] = Half life in Beagle dog at 1 mg/kg, po and 0.5 mg/kg, iv; details: in vivo

IC50 [1]: 1.2 nM (antagonist)
IC50 [2]: 1600 nM (antagonist)
IC50 [3]: 23 nM (antagonist)
half-life [8]: 6.7 h
concentration at 48 h [9]: 13 nM
concentration at 56 h [10]: 10 nM
clearance [20]: 12.3 mL/min/kg
Cmax [21]: 300 nM
Vd [22]: 1.6 L/kg
Cmax (Canis familiaris [23]): 1300 nM
Cmax [24]: 1800 nM
bioavailability [25]: 76%
concentration at 24 h [27]: 22 nM
concentration at 24 h [28]: 370 nM
concentration at 24 h [29]: 1400 nM
concentration at 72 h [31]: 8 nM
concentration at 0.5 h [32]: 200 nM
concentration at 2 h [33]: 310 nM
concentration at 4 h [34]: 320 nM
concentration at 6 h [35]: 380 nM
concentration at 8 h [36]: 310 nM
concentration at 12 h [37]: 280 nM
concentration at 16 h [38]: 170 nM
concentration at 20 h [39]: 150 nM
concentration at 24 h [40]: 120 nM
half-life [41]: 9.7 h
SMILES: O=C(O)C1CN(Cc2ccc(OCc3cc(-c4ccccc4)c(C(F)(F)F)s3)cc2)C1
Activity (Rattus norvegicus [4]): 1530 µL⁻¹
Activity (Rattus norvegicus [5]): 1530 µL⁻¹
Activity (Rattus norvegicus [6]): 68%
Activity (Rattus norvegicus [7]): 78%
Activity (Rattus norvegicus [11]): 3330 µL⁻¹
Activity (Rattus norvegicus [12]): 1470 µL⁻¹
Activity (Rattus norvegicus [13]): 1530 µL⁻¹
Activity (Rattus norvegicus [14]): 1600 µL⁻¹
Activity (Rattus norvegicus [15]): 1570 µL⁻¹
Activity (Rattus norvegicus [16]): 1800 µL⁻¹
Activity (Rattus norvegicus [17]): 4000 µL⁻¹
Activity (Rattus norvegicus [18]): 4270 µL⁻¹
Activity (Rattus norvegicus [19]): 79%
Activity (Canis familiaris [26]): Active
Activity (Rattus norvegicus [30]): 7000 µL⁻¹
